Reference: PMC5110371 (Nature chemical biology, 2016)

Key:
[1] = target: Enolase 2 (Homo sapiens, UniProt P09104); assay: Cellular thermal shift assay in intact D423 ENO2 glioma cells; type: cell-based; settings: 100 μM, without inhibitor ~65 °C
In short: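 D423 glioma cells overexpressing ENO2, grown in DMEM with 10% FBS, treated one day with 100 μM test compound or vehicle. Trypsinized, PBS-washed, resuspended in PBS at 0.5 × 10^6 cells/mL, heated on a 50–90 °C gradient. Lysed with twice the volume of 20 mM Tris-HCl, 1 mM EDTA, 1 mM β-mercaptoethanol pH 7.4, plus one dry-ice freeze-thaw. Soluble ENO2 followed by immunoblotting.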

[2] = test system: Gli56 ENO1-deleted glioma cells; assay: Proliferation; type: cell-based, human; settings: Supplementary Fig. 9
In short: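 Growth was followed by IncuCyte live-cell confluence imaging every 4 h. Initial seeding was 1.5 × 10^3 cells/well in 96-well plates, with duplicate replicates. Cells were cultured in DMEM with 10% FBS. ENO1-intact cell lines were used as comparators.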

[3] = test system: D423 ENO1-deleted glioma cells; assay: Cell density; type: cell-based, human; settings: 72 hours
In short: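 Cells were seeded at 1 × 10^4 cells/well in 96-well plates and treated the next day. They were then held either under hypoxia (0.1% O2, 5% CO2) or normoxia for 72 h. Cells were fixed in 10% formalin and stained with crystal violet. Dye was extracted with 10% acetic acid and absorbance read at 595 nm.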

[4] = target: T1, ENO2 (Homo sapiens, UniProt P09104); assay: Ligand-induced thermal shift assay, lysates of D423 overexpressing ENO2; type: binding; settings: 1 μM inhibitor, cell lysates
T1 sequence (P09104 whole entry): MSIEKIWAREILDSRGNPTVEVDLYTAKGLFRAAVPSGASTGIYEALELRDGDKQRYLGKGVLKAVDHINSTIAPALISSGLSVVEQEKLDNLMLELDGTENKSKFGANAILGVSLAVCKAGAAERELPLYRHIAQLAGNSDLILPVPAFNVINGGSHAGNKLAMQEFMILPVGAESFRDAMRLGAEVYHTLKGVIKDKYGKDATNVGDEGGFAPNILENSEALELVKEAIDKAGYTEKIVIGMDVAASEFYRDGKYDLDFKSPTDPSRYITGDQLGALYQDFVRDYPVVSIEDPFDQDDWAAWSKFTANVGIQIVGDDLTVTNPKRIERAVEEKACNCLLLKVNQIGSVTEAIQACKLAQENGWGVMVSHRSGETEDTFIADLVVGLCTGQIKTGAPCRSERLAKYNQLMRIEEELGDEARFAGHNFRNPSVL
In short: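 Lysate in 20 mM Tris-HCl, 1 mM EDTA, 1 mM β-mercaptoethanol (pH 7.4), homogenised, sonicated and cleared at 20,000 g for 10 min. Diluted 1:100 in enolase buffer (10 mM KCl, 5 mM MgSO4, 100 mM triethanolamine, pH 7.4). Treated with 1 μM test compound or vehicle, heated at 50–90 °C for 3 min, recentrifuged. ENO2 in supernatant immunoblotted; band intensity plotted versus temperature.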

[5] = target: T1, ENO2; assay: Thermal shift assay, purified recombinant human ENO2; type: binding; settings: concentration not stated in the sentence (Supplementary Fig. 6: 1 µM or 25 µM)
In short: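 Diluted and treated with test compound or vehicle in enolase assay buffer (10 mM KCl, 5 mM MgSO4, 100 mM triethanolamine, pH 7.4). Heated 50–90 °C for 3 min, spun 20,000 g for 10 min, supernatant ENO2 immunoblotted.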

[6] = test system: D423 ENO1-deleted glioma cells; assay: 13C-1 glucose isotope tracing; type: cell-based, human; settings: 10 μM; for conversion of 13C-1 glucose to 13C-3 glycerate: 72 hours
In short: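 Glucose-free DMEM supplemented with 10 mM 13C-1 glucose; test compound at 10 μM. Media extracted with 80% methanol at −80 °C, centrifuged, lyophilised, redissolved in D2O and analysed by proton-decoupled 13C NMR. Glycerate was read as the peak at 64 ppm, also expressed as a ratio to 13C-3 lactate. Isogenic ENO1-rescued D423 cells served as comparison.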

[7] = target: Triosephosphate isomerase (Homo sapiens, UniProt P60174); assay: Thermal shift assay, internal control Triosephosphate isomerase; type: binding; settings: cell lysates
Sequence of Triosephosphate isomerase (P60174 whole entry): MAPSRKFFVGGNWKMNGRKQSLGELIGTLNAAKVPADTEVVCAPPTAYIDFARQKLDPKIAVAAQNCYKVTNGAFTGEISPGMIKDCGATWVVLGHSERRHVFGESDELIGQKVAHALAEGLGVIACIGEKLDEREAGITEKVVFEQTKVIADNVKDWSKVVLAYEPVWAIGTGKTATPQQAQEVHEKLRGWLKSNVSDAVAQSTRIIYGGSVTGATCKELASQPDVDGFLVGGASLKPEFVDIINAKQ
In short: (§1)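 Lysates of D423 glioma cells overexpressing ENO1 or ENO2 were made in 20 mM Tris-HCl, 1 mM EDTA, 1 mM β-mercaptoethanol, pH 7.4, homogenised, sonicated and cleared at 20,000 g for 10 min. They were diluted 1:100 in enolase assay buffer (10 mM KCl, 5 mM MgSO4, 100 mM triethanolamine, pH 7.4), given test compound or vehicle, and heated 3 min at 50–90 °C. After 20,000 g spin, supernatant was immunoblotted (anti-vinculin, anti-TPI, both 1:3000).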

[8] = target: T2, Vinculin (Homo sapiens, UniProt P18206); assay: Thermal shift assay, internal control Vinculin; type: binding; settings: cell lysates
T2 sequence (P18206 1-1066 isoform P18206-2): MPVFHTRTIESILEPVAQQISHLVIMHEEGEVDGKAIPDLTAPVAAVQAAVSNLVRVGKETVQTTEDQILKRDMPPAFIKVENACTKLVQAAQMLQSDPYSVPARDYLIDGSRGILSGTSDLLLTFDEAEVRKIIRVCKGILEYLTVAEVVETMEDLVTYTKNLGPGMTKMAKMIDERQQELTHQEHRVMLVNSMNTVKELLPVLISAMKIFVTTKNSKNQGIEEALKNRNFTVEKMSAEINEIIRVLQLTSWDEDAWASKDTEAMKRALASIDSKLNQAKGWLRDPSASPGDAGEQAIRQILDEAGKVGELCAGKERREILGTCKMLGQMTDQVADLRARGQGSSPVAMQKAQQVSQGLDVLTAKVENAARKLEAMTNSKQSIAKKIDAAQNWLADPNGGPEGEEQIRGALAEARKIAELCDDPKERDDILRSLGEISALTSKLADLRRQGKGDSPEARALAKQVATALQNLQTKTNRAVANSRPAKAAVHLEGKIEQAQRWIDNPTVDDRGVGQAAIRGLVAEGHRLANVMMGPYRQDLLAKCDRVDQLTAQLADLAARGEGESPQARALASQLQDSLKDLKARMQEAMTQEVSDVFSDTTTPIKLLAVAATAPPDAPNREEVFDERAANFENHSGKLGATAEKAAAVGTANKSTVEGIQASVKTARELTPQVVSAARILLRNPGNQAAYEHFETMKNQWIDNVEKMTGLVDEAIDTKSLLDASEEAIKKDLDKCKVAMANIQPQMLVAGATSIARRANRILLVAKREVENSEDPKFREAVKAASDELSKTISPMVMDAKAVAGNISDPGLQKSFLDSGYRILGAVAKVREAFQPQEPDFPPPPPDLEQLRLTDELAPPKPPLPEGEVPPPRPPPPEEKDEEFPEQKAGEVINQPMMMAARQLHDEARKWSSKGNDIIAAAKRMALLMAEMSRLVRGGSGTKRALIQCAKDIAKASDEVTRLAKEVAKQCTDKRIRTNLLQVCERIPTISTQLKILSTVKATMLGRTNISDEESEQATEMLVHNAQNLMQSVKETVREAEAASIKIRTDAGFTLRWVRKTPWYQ
In short: as §1

[9] = test system: D423 ENO1-deleted glioma cells; assay: Proliferation; type: cell-based, human
In short: (§2)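 Cells were seeded at 2 × 10^3 cells/well in 96-well plates and treated for 2 weeks across a concentration range. Medium was then refreshed, and Hoechst 33342 (total cells) plus YO-PRO-1 (apoptotic cells) were added at 1:1000 final dilution for 2 h at 37 °C. Wells were imaged and quantified by high-content imaging. Conditions were run in duplicate and expressed relative to vehicle.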

[10] = test system: ENO1-intact glioma cells; assay: Toxicity to ENO1-intact cells; type: cell-based, human; settings: 10 μM, four days
[11] = test system: D423 ENO1-rescued glioma cells; assay: Proliferation; type: cell-based, human
In short: as §2

[12] = test system: fungi; settings: cited from earlier work
[13] = target: Enolase (Homo sapiens, UniProt P09104); assay: Enolase enzymatic activity in vitro; type: biochemical
Sequence of Enolase (Homo sapiens, UniProt P09104) (P09104 whole entry): as the sequence (P09104 whole entry) above

[14] = test system: Enolase; assay: Enolase enzymatic activity in vitro; type: biochemical
[15] = test system: Salmonella; settings: cited from earlier work
[16] = Configurational stability in aqueous solution; type: physicochemical
[17] = test system: Staphylococcus; settings: cited from earlier work
[18] = test system: E. coli; settings: cited from earlier work
[19] = test system: D423 ENO1-deleted glioma cells; assay: Mass spectrometric determination of 3-PGA and PEP; type: cell-based, human; settings: 10 μM and 25 μM, 72 hours
In short: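 D423 ENO1-deleted glioma cells and isogenic ENO1-rescued controls were grown in DMEM with 10% FBS. They were treated with vehicle, 10 μM or 25 μM test compound for 72 h. Polar metabolites were extracted with 80% methanol at −80°C and quantified by mass spectrometry to give the 3-PGA/PEP ratio. Each bar is an independently treated culture; comparisons used unpaired two-tailed t-tests with Bonferroni correction.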

[20] = test system: D423 ENO1-deleted glioma cells; assay: Time course of ATP; type: cell-based, human
[21] = 2 weeks, YO-PRO-1 positive cells

Sequence of Enolase 2 (P09104 whole entry): as above

O=C(CP(=O)(O)O)NO [PhAH, Phosphonoacetohydroxamate, reference compound]
shift of the thermal melting curve of ENO2 in intact glioma cells [1]: ~ 6 °C | toxicity against Gli56 versus ENO1-intact cell lines [2]: selective toxicity | concentration at which potentiation of toxicity by hypoxia is evident ([3]; hypoxia vs normoxia): 200 µM | shift in the thermal denaturation of ENO2 [4]: ~ 6 °C | stabilization of recombinant human ENO2 (shift of thermal denaturation curve) [5]: ~ 6 °C | conversion of 13C-1 glucose to 13C-3 glycerate [6]: to a lesser extent | effect on thermal stability of Triosephosphate isomerase [7]: Neither PhAH nor SF2312 affected the thermal stability | effect on thermal stability of Vinculin [8]: Neither PhAH nor SF2312 affected the thermal stability

O=C1C(P(=O)(O)O)CC(O)N1O (stereo not drawn) [SF2312, (1,5-dihydroxy-2-oxopyrrolidin-3-yl)phosphonic acid]
shift of the thermal melting curve of ENO2 in intact glioma cells [1]: ~ 15 °C | concentration inhibiting proliferation ([9]; 2 weeks treatment course): low μM range | concentration at which induction of cell death starts [9, 21]: 12.5 µM | toxicity [10]: non-toxic | toxicity against Gli56 versus ENO1-intact cell lines [2]: selective toxicity | concentration inhibiting proliferation ([11]; 2 weeks treatment course, ectopically re-expressing ENO1): above 200 μM | concentration at which induction of cell death is seen [11, 21]: 400 µM | antibiotic activity [12]: no activity | kinetics with respect to substrate 2-PGA ([13]; ENO2, at IC50): non-competitive kinetics | kinetics with respect to substrate 2-PGA ([13]; ENO2, at higher concentrations of inhibitor): competitive kinetics | type of inhibitor (on/off rate) ([14]; order of addition of inhibitor and substrate): slow-on/slow-off inhibitor | concentrations at which cells were essentially eradicated ([3]; hypoxia (0.1% O2)): > 6.25 µM | eradication of cells ([3]; normoxia, 100 μM inhibitor): no eradication was observed | antibiotic activity [15]: strong activity | stability of stereocenters [16]: both stereocenters underwent spontaneous epimerization | antibiotic activity [17]: strong activity | antibiotic activity [18]: weak activity | shift in the thermal denaturation of ENO2 [4]: ~ 9.5 °C | melting temperature (Tm) of ENO2 ([4]; without inhibitor ~63 °C): ~ 72.5 °C | stabilization of recombinant human ENO2 (shift of thermal denaturation curve) [5]: ~ 12 °C | ratio of 3-PGA/PEP [19]: dramatic increase | conversion of 13C-1 glucose to 13C-3 glycerate [6]: dramatically increases | glucose consumption and lactate production in media ([6]; four days, 13C-1 glucose, D423 and Gli56 ENO1 deleted cells): profound inhibition of glucose consumption | effect on thermal stability of Triosephosphate isomerase [7]: Neither PhAH nor SF2312 affected the thermal stability | effect on thermal stability of Vinculin [8]: Neither PhAH nor SF2312 affected the thermal stability | time after initiation of treatment at which declines in ATP occurred [20]: 8 h

O=C1C(P(=O)(O)O)CCN1O (stereo not drawn) [deoxy-SF2312, 1-hydroxy-2-oxopyrrolidin-3-ylphosphonic acid]
kinetics with respect to substrate 2-PGA ([13]; ENO2 (Fig. 1d)): clear competitive kinetics | IC50 ([14]; read-out: IC50 as an enolase inhibitor): ~2 µM
